Measured values as given in ChEMBL document CHEMBL4373666, “Piperidine carbamate peptidomimetic inhibitors of the serine proteases HGFA, matriptase and hepsin” (Medchemcomm, 2019).

Experiments:
[1] = molecular target: T1, Suppressor of tumorigenicity 14 protein (Homo sapiens, UniProt Q9Y5Y6); experiment: Inhibition of recombinant human N-terminal met-His6-tagged matriptase catalytic domain (Gly596 to Val855 residues) expressed in Escherichia coli using Boc-QAR-AMC as substrate preincubated for 30 mins followed by substrate addition by fluorescence based assay
T1 sequence (Q9Y5Y6 whole entry): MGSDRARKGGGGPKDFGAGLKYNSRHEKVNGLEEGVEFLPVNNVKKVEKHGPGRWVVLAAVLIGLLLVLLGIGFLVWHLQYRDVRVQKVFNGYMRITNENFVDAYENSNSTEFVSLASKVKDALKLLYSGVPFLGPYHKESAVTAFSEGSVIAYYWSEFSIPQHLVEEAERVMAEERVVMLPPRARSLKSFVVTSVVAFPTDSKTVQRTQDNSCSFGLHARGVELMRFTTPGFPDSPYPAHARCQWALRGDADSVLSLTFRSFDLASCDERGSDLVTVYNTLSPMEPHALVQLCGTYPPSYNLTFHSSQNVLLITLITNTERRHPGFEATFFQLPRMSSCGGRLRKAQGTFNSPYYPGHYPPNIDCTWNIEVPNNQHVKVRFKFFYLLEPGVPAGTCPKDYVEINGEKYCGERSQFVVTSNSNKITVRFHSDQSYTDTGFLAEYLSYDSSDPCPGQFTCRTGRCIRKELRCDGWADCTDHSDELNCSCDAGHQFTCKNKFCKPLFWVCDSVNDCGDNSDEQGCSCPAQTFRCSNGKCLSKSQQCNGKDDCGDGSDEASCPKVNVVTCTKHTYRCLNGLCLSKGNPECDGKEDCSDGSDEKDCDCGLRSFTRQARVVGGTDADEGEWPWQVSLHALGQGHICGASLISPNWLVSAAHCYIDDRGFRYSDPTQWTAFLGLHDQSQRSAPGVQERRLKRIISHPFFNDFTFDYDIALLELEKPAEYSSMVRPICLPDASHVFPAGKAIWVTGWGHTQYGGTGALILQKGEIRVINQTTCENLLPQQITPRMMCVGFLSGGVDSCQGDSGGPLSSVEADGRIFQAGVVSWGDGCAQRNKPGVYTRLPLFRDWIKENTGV

[2] = molecular target: T2, Hepatocyte growth factor activator serine protease (Homo sapiens, UniProt Q04756); experiment: Inhibition of recombinant HGFA serine protease domain (unknown origin) using Boc-QLR-AMC as substrate preincubated for 30 mins followed by substrate addition by fluorescence based assay
T2 sequence (Q04756 whole entry): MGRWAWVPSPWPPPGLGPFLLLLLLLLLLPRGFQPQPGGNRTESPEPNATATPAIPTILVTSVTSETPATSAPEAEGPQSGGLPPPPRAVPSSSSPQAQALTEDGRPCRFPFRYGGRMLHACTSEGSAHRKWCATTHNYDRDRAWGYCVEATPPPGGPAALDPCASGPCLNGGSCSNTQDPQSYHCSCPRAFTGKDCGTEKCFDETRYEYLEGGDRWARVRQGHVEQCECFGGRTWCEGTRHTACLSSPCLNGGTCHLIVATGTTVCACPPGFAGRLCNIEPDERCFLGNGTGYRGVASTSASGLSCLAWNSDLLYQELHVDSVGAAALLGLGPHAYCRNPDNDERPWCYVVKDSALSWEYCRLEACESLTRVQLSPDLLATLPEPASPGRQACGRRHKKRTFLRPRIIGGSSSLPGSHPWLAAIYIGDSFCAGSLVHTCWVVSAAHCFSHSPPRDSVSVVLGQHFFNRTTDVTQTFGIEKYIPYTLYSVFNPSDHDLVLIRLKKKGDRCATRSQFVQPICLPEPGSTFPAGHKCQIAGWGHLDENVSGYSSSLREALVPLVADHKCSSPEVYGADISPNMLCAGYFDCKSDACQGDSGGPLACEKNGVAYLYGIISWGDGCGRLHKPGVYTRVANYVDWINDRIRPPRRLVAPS
Summary of the method: (§1)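 Fluorogenic kinetic protease assay: Boc-QLR-AMC substrate for HGFA, Boc-QAR-AMC for hepsin. Each inhibitor was tested at eleven concentrations, pre-incubated with the protease, and then substrate was added. Release of fluorescent product was followed kinetically over one hour, and IC50 was taken from the concentration-dependent inhibition of proteolysis.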

[3] = molecular target: Serine protease hepsin (Homo sapiens, UniProt P05981); experiment: Inhibition of recombinant human C-terminal 10-His tagged hepsin (Arg45 to Leu417) expressed in mouse myeloma cells using Boc-QAR-AMC as substrate preincubated for 30 mins followed by substrate addition by fluorescence based assay; summary of the method: as §1
[4] = molecular target: Coagulation factor X (Homo sapiens, UniProt P00742); experiment: Inhibition of recombinant factor Xa (unknown origin) using Bz-Ile-Glu-Gly-Arg-pNA as substrate preincubated for 30 mins followed by substrate addition by chromogenic assay
[5] = molecular target: Prothrombin (Homo sapiens, UniProt P00734); experiment: Inhibition of recombinant thrombin (unknown origin) using D-Phe-Pip-Arg-pNA as substrate preincubated for 30 mins followed by substrate addition by chromogenic assay

Chain of Serine protease hepsin (P05981 1-162 limits assumed): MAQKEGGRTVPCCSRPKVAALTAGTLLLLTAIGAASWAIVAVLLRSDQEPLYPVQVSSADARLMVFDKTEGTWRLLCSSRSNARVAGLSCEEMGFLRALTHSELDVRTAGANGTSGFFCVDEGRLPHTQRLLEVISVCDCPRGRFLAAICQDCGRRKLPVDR
Chain of Serine protease hepsin (P05981 163-417 limits assumed): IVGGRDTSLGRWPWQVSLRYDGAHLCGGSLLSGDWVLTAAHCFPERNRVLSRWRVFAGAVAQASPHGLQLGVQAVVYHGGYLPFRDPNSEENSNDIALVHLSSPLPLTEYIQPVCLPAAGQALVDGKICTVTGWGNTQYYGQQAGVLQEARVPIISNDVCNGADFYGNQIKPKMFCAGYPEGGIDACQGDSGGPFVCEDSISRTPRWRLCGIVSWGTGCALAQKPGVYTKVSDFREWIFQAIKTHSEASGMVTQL
Chain of Coagulation factor X (P00742 41-179 limits assumed): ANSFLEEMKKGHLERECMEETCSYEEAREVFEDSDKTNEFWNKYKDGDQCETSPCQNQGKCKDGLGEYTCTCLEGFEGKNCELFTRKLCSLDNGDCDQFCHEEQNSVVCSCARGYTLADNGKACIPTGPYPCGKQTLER
Chain of Coagulation factor X (P00742 235-488 limits assumed): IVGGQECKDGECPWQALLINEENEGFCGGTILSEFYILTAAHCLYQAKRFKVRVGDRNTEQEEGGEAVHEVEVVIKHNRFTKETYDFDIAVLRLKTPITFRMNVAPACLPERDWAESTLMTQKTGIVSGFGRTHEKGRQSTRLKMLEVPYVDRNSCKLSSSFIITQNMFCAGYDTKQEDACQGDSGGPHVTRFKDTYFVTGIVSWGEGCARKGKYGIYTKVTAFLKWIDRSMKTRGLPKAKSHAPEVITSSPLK

SMILES	IC50 [1] [µM]	IC50 [2] [µM]	IC50 [3] [µM]	IC50 [4] [µM]	IC50 [5] [µM]
CC(C)c1cc(C(C)C)c(S(=O)(=O)N[C@@H](Cc2cccc(C(=N)N)c2)C(=O)N2CCN(C(=O)C3CCNCC3)CC2)c(C(C)C)c1	–	11	14	–	–
CC(C)C[C@H](NC(=O)OC1(c2ccccc2)CCNCC1)C(=O)N[C@@H](CCCNC(=N)N)C(=O)c1nc2ccccc2s1	–	–	–	–	> 20
CC(=O)N1CCC(OC(=O)N[C@@H](CC(C)C)C(=O)N[C@@H](CCCNC(=N)N)C(=O)c2nc3ccccc3s2)CC1	–	> 20	–	–	–
CC(C)C[C@H](NC(=O)OC1CCN(S(=O)(=O)c2ccccc2)CC1)C(=O)N[C@@H](CCCNC(=N)N)C(=O)c1nc2ccccc2s1	–	–	–	> 20	> 20
CC(C)C[C@H](NC(=O)OC1(Cc2ccccc2)CCNCC1)C(=O)N[C@@H](CCCNC(=N)N)C(=O)c1nc2ccccc2s1	0.03	1.2	0.0006	6.5	> 20
CC(C)C[C@H](NC(=O)OC1CCN(S(=O)(=O)c2ccc([N+](=O)[O-])cc2[N+](=O)[O-])CC1)C(=O)N[C@@H](CCCNC(=N)N)C(=O)c1nc2ccccc2s1	–	> 20	–	–	–
N=C(N)NCCC[C@H](NC(=O)[C@H](CC1CCCCC1)NC(=O)OC1(c2ccccc2)CCNCC1)C(=O)c1nc2ccccc2s1	–	> 20	–	–	> 20

Continued, values first:

IC50 [1] [µM]	IC50 [2] [µM]	IC50 [3] [µM]	IC50 [4] [µM]	IC50 [5] [µM]	SMILES
8.4	30	0.09	–	–	N=C(N)c1cccc(C[C@H](NS(=O)(=O)c2ccc3ccccc3c2)C(=O)N2CCN(C(=O)NCc3ccc(Br)cc3)CC2)c1
3.2	20	1.9	0.38	11.6	CC1CN(CC2CCN(Cc3ccccc3)CC2)C(=O)N(c2cccc(C(=N)N)c2)C1 (configuration not stated)
–	–	–	> 20	> 20	CC(C)C[C@H](NC(=O)OC(c1ccccc1)C1CCNCC1)C(=O)N[C@@H](CCCNC(=N)N)C(=O)c1nc2ccccc2s1 (some centres not stated)
–	> 20	–	> 20	> 20	CCS(=O)(=O)N1CCC(OC(=O)N[C@@H](CC(C)C)C(=O)N[C@@H](CCCNC(=N)N)C(=O)c2nc3ccccc3s2)CC1
–	–	–	–	> 20	CC(=O)N[C@@H](CCCCN)C(=O)N[C@@H](CCC(N)=O)C(=O)N[C@@H](CC(C)C)C(=O)N[C@@H](CCCNC(=N)N)C(=O)c1nc2ccccc2s1
–	> 20	–	–	–	CC(=O)N1CCC(CCc2ccccc2)(OC(=O)N[C@@H](CC(C)C)C(=O)N[C@@H](CCCNC(=N)N)C(=O)c2nc3ccccc3s2)CC1
–	–	–	–	> 20	CC(=O)N[C@@H](CO)C(=O)N[C@@H](CCCCN)C(=O)N[C@@H](CC(C)C)C(=O)N[C@@H](CCCNC(=N)N)C(=O)c1nc2ccccc2s1
–	> 20	–	–	–	CC(C)C[C@H](NC(=O)OC1CCN(S(=O)(=O)c2cccc(F)c2)CC1)C(=O)N[C@@H](CCCNC(=N)N)C(=O)c1nc2ccccc2s1
> 20	–	–	–	–	Cc1cc(C)c(S(=O)(=O)N2CCC(OC(=O)N[C@@H](CC(C)C)C(=O)N[C@@H](CCCNC(=N)N)C(=O)c3nc4ccccc4s3)CC2)c(C)c1
